Legend:
[1] = tested on: Human immunodeficiency virus 1; experiment: Antiviral activity against HIV1 NL4-3 expressing NanoLuc-sec infected in human MT4 cells assessed as reduction in viral replication measured after 3 days by bright Glo-luciferase reporter gene assay; format: functional, organism-based; conditions: Human immunodeficiency virus 1, NL4-3, MT4, 72 h
Outline: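 MT-4 cells (1 × 10⁵ cells/mL) infected with 200 TCID50 HIV-1 NL4–3 Nanoluc-sec across a range of compound concentrations. Incubation ran 3 days at 37°C, 5% CO₂, over multiple replication rounds. Luminescence was read after Bright Glo addition. EC₅₀ is the concentration giving 50% lower luciferase RLU than virus-control wells.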

MT4 = experiment: (§1) Cytotoxicity against human MT4 cells assessed as reduction in cell viability incubated for 3 days by XTT assay; format: cell-based; conditions: mt4, 72 h, time 3 day
Outline: (§2)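 Uninfected MT-4 cells were cultured with various compound concentrations at 37°C, 5% CO₂ for three days, in parallel with the antiviral assay. XTT was added, and absorbance at 450 nm was read four hours later. CC₅₀ is the concentration giving 50% loss of cell viability.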

[2] = as §1; format: cell-based; conditions: MT4 cells, time 3 day; outline: as §2
[3] = Selectivity index, ratio of CC50 for cytotoxicity against human MT4 cells to EC50 for antiviral activity against HIV1 infected in human MT4 cells; format: toxicity, cell-based; conditions: read-out: Ratio CC50/EC50
Outline: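 SI is CC₅₀/EC₅₀. For EC₅₀, MT-4 cells (1 × 10⁵ cells/mL) were infected with 200 TCID50 HIV-1 NL4-3 Nanoluc-sec with graded compound concentrations, held 3 days at 37°C, 5% CO₂, and read by luminescence; EC₅₀ is 50% luciferase reduction versus virus control. For CC₅₀, uninfected MT-4 cells were run in parallel for 3 days with an XTT read-out at 450 nm.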

[4] = Binding affinity to HIV1 capsid protein hexamer assessed as dissociation constant by SPR analysis; parameters: species or system Human immunodeficiency virus 1
Outline: (§3)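 SPR at 25 °C on amine-coupled GLH chips, with protein at 500 μg/ml in 10 mM sodium acetate pH 5.5. Running buffer was 20 mM sodium phosphate, 150 mM NaCl, 0.005% Tween 20, pH 7.4, plus 3% DMSO for compound dilutions. One-shot kinetics used 100 μL/min, 1 min association and 5 min dissociation. Responses were reference-subtracted, run three times, and KD taken from a one-site binding model.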

[5] = Binding affinity to HIV1 capsid protein monomer assessed as dissociation constant by SPR analysis; parameters: species or system Human immunodeficiency virus 1; outline: as §3

Structure (SMILES) | EC50 [1] | CC50 (MT4) | CC50 at 72 h [2] | selectivity ratio [3] | Kd [4] | Kd [5]
COc1ccc(N(C)C(=O)[C@H](Cc2ccccc2)NC(=O)c2cccc(S(=O)(=O)N3CCc4ccccc43)c2)cc1 | > 8.78 µM | > 8.78 µM | – | – | – | –
COc1ccc(N(C)C(=O)[C@H](Cc2ccccc2)NC(=O)c2cccc(S(=O)(=O)Nc3cc(F)cc(F)c3)c2)cc1 | > 8.63 µM | > 8.63 µM | – | – | – | –
COc1ccc(N(C)C(=O)[C@H](Cc2ccccc2)NC(=O)c2cccc(S(=O)(=O)N3CCCCC3)c2)cc1 | 4.85 µM | – | > 9.03 µM | > 1.86 | – | –
COc1ccc(N(C)C(=O)[C@H](Cc2ccccc2)NC(=O)c2cccc(NS(=O)(=O)c3ccc(OC(F)(F)F)cc3)c2)cc1 | > 7.97 µM | > 7.97 µM | – | – | – | –
COc1ccc(N(C)C(=O)[C@H](Cc2ccccc2)NC(=O)C(=O)Nc2ccc([N+](=O)[O-])cc2)cc1 | > 10.5 µM | – | – | – | – | –
COc1ccc(N(C)C(=O)[C@H](Cc2ccccc2)NC(=O)C(=O)Nc2ccc3ncsc3c2)cc1 | > 10.2 µM | > 10.2 µM | – | – | – | –
COc1ccc(N(C)C(=O)[C@H](Cc2ccccc2)NC(=O)c2cccc(NS(=O)(=O)c3cc(F)cc(F)c3)c2)cc1 | > 8.63 µM | > 8.63 µM | – | – | – | –
COc1ccc(N(C)C(=O)CS(=O)(=O)N[C@@H](Cc2ccccc2)C(=O)N(C)c2ccc(OC)cc2)cc1 | 5.14 µM | > 9.51 µM | – | > 1.85 | 4.82 µM | 15.8 µM
COc1ccc(N(C)C(=O)[C@H](Cc2ccccc2)NC(=O)C(=O)N2CCc3cc(OC)ccc32)cc1 | > 10.3 µM | > 10.3 µM | – | – | – | –
COc1ccc(N(C)C(=O)[C@H](Cc2ccccc2)NS(=O)(=O)c2cccc(C(=O)Nc3ccc4ncsc4c3)c2)cc1 | > 8.32 µM | > 8.32 µM | – | – | – | –
COc1ccc(N(C)C(=O)[C@H](Cc2ccccc2)NS(=O)(=O)c2cccc(C(=O)N3CCc4ccncc43)c2)cc1 | > 8.76 µM | – | > 8.76 µM | – | – | –
COc1ccc(N(C)C(=O)[C@H](Cc2ccccc2)NC(=O)c2cccc(S(=O)(=O)Nc3ccc(C(F)(F)F)cc3)c2)cc1 | > 8.17 µM | > 8.17 µM | – | – | – | –
COc1ccc(N(C)C(=O)[C@H](Cc2ccccc2)NC(=O)c2cccc(S(=O)(=O)N3CCc4cc(OC)ccc43)c2)cc1 | > 8.34 µM | > 8.34 µM | – | – | – | –
COc1ccc(N(C)C(=O)[C@H](Cc2ccccc2)NS(=O)(=O)c2cccc(C(=O)N3CCOCC3)c2)cc1 | > 9.3 µM | > 9.3 µM | – | – | – | –
COc1ccc(N(C)C(=O)[C@H](Cc2ccccc2)NS(=O)(=O)CC(=O)Nc2ccc3ncsc3c2)cc1 | > 9.28 µM | > 9.28 µM | – | – | – | –
COc1ccc(N(C)C(=O)[C@H](Cc2ccccc2)NC(=O)C(=O)Nc2cc(F)cc(F)c2)cc1 | > 8.81 µM | > 8.81 µM | – | – | – | –

Structure (SMILES) | EC50 [1] | CC50 (MT4) | CC50 at 72 h [2] | selectivity ratio [3] | Kd [4] | Kd [5]
COc1ccc(N(C)C(=O)[C@H](Cc2ccccc2)NC(=O)c2cccc(S(=O)(=O)N3CCc4cc(N)ccc43)c2)cc1 | 2.57 µM | > 8.55 µM | – | > 3.33 | 4.21 µM | 11.6 µM
COc1ccc(N(C)C(=O)[C@H](Cc2ccccc2)NC(=O)c2cccc(S(=O)(=O)N(C)c3ccc(OC)cc3)c2)cc1 | 5.27 µM | > 8.51 µM | – | > 1.61 | – | –
COc1ccc(N(C)C(=O)[C@H](Cc2ccccc2)NC(=O)C(=O)N2CCc3cc([N+](=O)[O-])ccc32)cc1 | > 9.95 µM | > 9.95 µM | – | – | – | –
COc1ccc(N(C)C(=O)[C@H](Cc2ccccc2)NS(=O)(=O)CC(=O)Nc2cc(F)cc(F)c2)cc1 | > 9.66 µM | > 9.66 µM | – | – | – | –
COc1ccc(N(C)C(=O)[C@H](Cc2ccccc2)NS(=O)(=O)CC(=O)N2CCc3cc(OC)ccc32)cc1 | > 9.3 µM | > 9.3 µM | – | – | – | –
COc1ccc(N(C)C(=O)[C@H](Cc2ccccc2)NC(=O)C(=O)Nc2ccc(C#N)cc2)cc1 | > 11 µM | > 11 µM | – | – | – | –
COc1ccc(N(C)C(=O)[C@H](Cc2ccccc2)NC(=O)c2cccc(S(=O)(=O)N3CCSCC3)c2)cc1 | 5.06 µM | > 9.33 µM | – | > 1.84 | – | –
COc1ccc(N(C)C(=O)[C@H](Cc2ccccc2)NS(=O)(=O)c2cccc(C(=O)NC3CC3)c2)cc1 | > 9.85 µM | > 9.85 µM | – | – | – | –
COc1ccc(N(C)C(=O)[C@H](Cc2ccccc2)NC(=O)c2cccc(S(=O)(=O)N3CCc4cc([N+](=O)[O-])ccc43)c2)cc1 | > 8.13 µM | > 8.13 µM | – | – | – | –
COc1ccc(N(C)C(=O)[C@H](Cc2ccccc2)NS(=O)(=O)CC(=O)N2CCc3cc([N+](=O)[O-])ccc32)cc1 | > 9.09 µM | – | > 9.05 µM | – | – | –
COc1ccc(N(C)C(=O)C(=O)N[C@@H](Cc2ccccc2)C(=O)N(C)c2ccc(OC)cc2)cc1 | > 10.5 µM | > 10.5 µM | – | – | – | –
COc1ccc(N(C)C(=O)[C@H](Cc2ccccc2)NS(=O)(=O)CC(=O)n2ncc3ccccc32)cc1 | > 9.87 µM | > 9.87 µM | – | – | – | –
COc1ccc(N(C)C(=O)[C@H](Cc2ccccc2)NC(=O)c2cccc(S(=O)(=O)N(C)C)c2)cc1 | 8.68 µM | > 10.1 µM | – | > 1.12 | – | –
COc1ccc(N(C)C(=O)c2cccc(S(=O)(=O)N[C@@H](Cc3ccccc3)C(=O)N(C)c3ccc(OC)cc3)c2)cc1 | > 8.51 µM | > 8.51 µM | – | – | – | –
COc1ccc(N(C)C(=O)[C@H](Cc2ccccc2)NS(=O)(=O)CC(=O)Nc2ccc(C#N)cc2)cc1 | 8.09 µM | > 9.87 µM | – | > 1.22 | – | –
COc1ccc(N(C)C(=O)[C@H](Cc2ccccc2)NC(=O)c2cccc(NS(=O)(=O)c3ccc(F)cc3)c2)cc1 | > 8.91 µM | > 8.91 µM | – | – | – | –
